# TRPC6 inh: mouse TRPC6 channel inhibitors, primary screen, cell-based, HEK293, membrane potential dye; ACh-evoked depolarization; stronger effect = lower value; Short transient receptor potential channel 6 (Mus musculus), Q61143; B-score at 10 µM; actives 1.1% (n = 310,000); AID 2553, 2010;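 active = B-score under library mean minus 3 SD, initial fluorescence not abnormally high, positive integrated signal ratio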;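 also: B-score derived from integrated fluorescence ratio over the kinetic read; more negative B-score means stronger inhibition of depolarization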
# Target sequence (Q61143 whole entry, looked up): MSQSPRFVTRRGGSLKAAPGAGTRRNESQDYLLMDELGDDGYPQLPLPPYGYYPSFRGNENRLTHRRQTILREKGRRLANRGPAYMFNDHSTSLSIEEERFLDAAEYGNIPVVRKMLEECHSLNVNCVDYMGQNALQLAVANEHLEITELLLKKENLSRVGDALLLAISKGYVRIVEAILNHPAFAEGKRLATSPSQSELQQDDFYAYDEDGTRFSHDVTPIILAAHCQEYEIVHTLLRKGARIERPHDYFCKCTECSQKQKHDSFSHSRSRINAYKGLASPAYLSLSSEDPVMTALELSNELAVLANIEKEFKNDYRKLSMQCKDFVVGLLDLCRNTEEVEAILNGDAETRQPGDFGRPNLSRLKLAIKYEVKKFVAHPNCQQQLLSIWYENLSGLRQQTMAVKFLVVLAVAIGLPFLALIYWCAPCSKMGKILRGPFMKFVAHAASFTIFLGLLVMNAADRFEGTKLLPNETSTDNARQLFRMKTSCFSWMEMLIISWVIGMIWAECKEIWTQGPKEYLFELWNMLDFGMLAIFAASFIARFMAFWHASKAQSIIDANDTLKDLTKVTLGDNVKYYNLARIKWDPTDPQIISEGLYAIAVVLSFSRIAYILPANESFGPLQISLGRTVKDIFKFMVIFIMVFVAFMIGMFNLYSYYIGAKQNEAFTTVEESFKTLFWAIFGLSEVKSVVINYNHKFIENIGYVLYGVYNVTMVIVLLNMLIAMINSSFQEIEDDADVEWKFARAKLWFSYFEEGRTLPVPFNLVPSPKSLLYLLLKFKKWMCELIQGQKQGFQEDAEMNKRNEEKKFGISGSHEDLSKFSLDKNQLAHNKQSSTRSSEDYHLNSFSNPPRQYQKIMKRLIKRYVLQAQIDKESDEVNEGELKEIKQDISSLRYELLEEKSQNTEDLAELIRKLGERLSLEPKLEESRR
# TRPC4 PAM: positive allosteric modulators of TRPC4, primary screen, cell-based, mouse TRPC4beta, HEK293 mu-opioid, Fluo-4 calcium; actives 0.42% (n = 310,000); AID 2227, 2009; B-score at 10 µM; Short transient receptor potential channel 4 (Mus musculus), Q9QUQ5; DAMGO EC20, Fluo-4 Ca2+ flux; stronger effect = higher value;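 active = B-score of calcium response area above 5 SD of library B-scores, with initial fluorescence ratio within 5 SD of library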;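 also: B-score of integrated fluorescence ratio over time as area under calcium response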
# TRPC4 act: activators of mouse TRPC4 channel, primary screen, Fluo4 calcium, HEK293 TRPC4beta/mu-opioid cells; Short transient receptor potential channel 4 (Mus musculus), Q9QUQ5; Fluo4 calcium fluorescence; stronger effect = higher value; B-score at 10 µM; actives 0.49% (n = 310,000); AID 2237, 2010;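 active = B-score above 5 SD of library B-scores, and initial fluorescence ratio not above library mean plus 5 SD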;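 also: positive B-score marks a calcium rise read as TRPC4 activation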
#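 System: HEK293 cells stably co-expressing mouse TRPC4beta and mu-opioid receptor; Schedule: Fluo4 dye loading 45 min at room temperature, 110 s recording; Detection: Fluo4 fluorescence, kinetic; Evaluation: B-scored integrated calcium fluorescence ratio; Controls: buffer (low) and maximal DAMGO (high).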
# TRPC4 block: inhibitors of mouse TRPC4 channel, primary screen, Fluo4 calcium, HEK293 TRPC4beta/mu-opioid cells. Short transient receptor potential channel 4 (Mus musculus), Q9QUQ5. DAMGO-evoked Fluo4 calcium flux; stronger effect = lower value. B-score at 10 µM. actives 0.39% (n = 300,000);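 active = B-score over 3 SD under the library average, no early fluorescence shift, positive overall ratio signal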
#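 Assay system: HEK293 cells with stable TRPC4beta plus mu-opioid receptor expression; Probe or stimulus: DAMGO in two steps, submaximal then maximal; Dosing: single-point compound dosing; Measured by: Fluo4 calcium-dye fluorescence, kinetic read; Read-out basis: B score from integrated Fluo4 fluorescence ratio.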
# TRPC6 activator: mouse TRPC6 channel activators, primary screen, cell-based, HEK293, membrane potential dye; Short transient receptor potential channel 6 (Mus musculus), Q61143; HEK293-TRPC6 membrane potential dye fluorescence; stronger effect = higher value; B-score at 10 µM; actives 0.13% (n = 310,000); AID 2550, 2010;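 active = B-score of the integrated fluorescence ratio above library mean plus 3 SD, and starting fluorescence ratio within library mean plus 5 SD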;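 also: higher score means more depolarization so channel activation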
# TRPC4 spec 2: mouse TRPC4 off-target activity of TRPC6 inhibitors, second screen. shares compounds with TRPC6 inh. HEK293 TRPC4/MOR, membrane potential dye fluorescence; channel activated by saturating DAMGO dose. inhibition, % at 10 µM. actives 42% (n = 920). AID 2776;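 active = compounds whose fluorescence signal differed from control wells by over 3 SD, either direction, in both duplicate plates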
# TRPC4 spec: mouse TRPC4 modulation by TRPC6 hits, confirmation, selectivity assay for TRPC6 inhibitor project, cell-based, HEK293 TRPC4/mu-opioid, membrane potential dye; activity change, negative = inhibition, % at 10 µM; actives 61% (n = 920); membrane potential fluorescence; shares compounds with TRPC6 inh; AID 2777, 2010;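 active = rise or fall in signal beyond 3 SD of buffer-only wells in both replicate plates, either sign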;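 also: integrated kinetic ratio of fluorescence range over baseline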
# HEK293 MPD ctr 2-1: nonspecific membrane potential effects, parental HEK293, confirmation, counter-screen for TRPC6 inhibitor project, cell-based, second counter screen | shares compounds with TRPC6 inh | parental HEK293 membrane potential dye fluorescence; maximal acetylcholine challenge after compound addition | signal change vs control, % at 10 µM | actives 31% (n = 920);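 active = membrane potential signal moving either way by over 3 SD of the maximum-effect control, in both duplicate plates, meaning non-specific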
# HEK293 MPD ctr-1: membrane potential modulation in parental HEK293, confirmation, counter-screen for TRPC6 inhibitor project, cell-based; shares compounds with TRPC6 inh; parental HEK293 membrane potential dye fluorescence; membrane potential signal change, % at 10 µM; actives 60% (n = 920); AID 2780, 2010;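 active = membrane potential signal shifting up or down by more than 3 SD of buffer-only wells, on both duplicate plates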
# HEK293 MPD ctr-2: parental HEK293 membrane potential modulation, confirmation, counter-screen for TRPC6 modulator project, cell-based | membrane potential dye fluorescence | shares compounds with TRPC6 inh | actives 51% (n = 2,400) | membrane potential signal change, % at 10 µM;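 active = membrane potential signal moves up or down beyond 5 SD from buffer-only wells, on both duplicate plates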
# HEK293 MPD ctr 2-2: second counter-screen for TRPC6 modulators: effect in parental HEK293 cells; shares compounds with TRPC6 inh; membrane potential dye fluorescence; after compound, maximal acetylcholine stimulation; inhibition, % at 10 µM; actives 14% (n = 2,400);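 active = membrane potential signal drops by more than 5 SD from the mean control signal, in both duplicate plates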;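 also: plate controls were acetylcholine ECmax control wells for no effect and buffer only wells for full effect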
# TRPC4/MOR mod: TRPC4 modulation by TRPC6 hit compounds, confirmation, selectivity assay for TRPC6 modulator project, cell-based, HEK293 TRPC4/mu-opioid, membrane potential dye, mouse. shares compounds with TRPC6 inh. membrane potential fluorescence. percent change from control (negative = decrease, positive = increase), % at 10 µM. actives 69% (n = 2,400);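 active = membrane potential signal moved up or down beyond 5 SD of buffer control wells, in both duplicate plates, actives on both sides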;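 also: plate controls were assay buffer wells for no effect and DAMGO maximal-effect wells for full effect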
# TRPC4/MOR inh 2: second check of whether TRPC6 modulators also affect mouse TRPC4 | shares compounds with TRPC6 inh | HEK293 TRPC4/mu-opioid, membrane potential dye fluorescence; stimulated with maximal-effect DAMGO | inhibition, % at 10 µM | actives 55% (n = 2,400);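 active = drop in membrane potential signal beyond 5 SD of the control wells in both duplicate plates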;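 also: TRPC4 counter screen for TRPC6 hits run under conditions tuned for TRPC6 not TRPC4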
# TRPC6 inh conf: mouse TRPC6 channel inhibitors, confirmation, HEK293 cells, membrane potential dye, duplicate. shares compounds with TRPC6 inh. ACh-evoked depolarization. inhibition, % at 10 µM. actives 43% (n = 3,300). AID 488960, 2010;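 active = fluorescence ratio falls more than 5 SD below the full-stimulation control mean, in both duplicate runs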;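 also: integrated fluorescence ratio of peak minus minimum over baseline after agonist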
# TRPC6 act confirm: mouse TRPC6 channel activators, confirmation, HEK293 cells, membrane potential dye, duplicate. shares compounds with TRPC6 inh. HEK293-TRPC6 membrane potential dye fluorescence, FDSS. activation, % at 10 µM. actives 11% (n = 2,800);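 active = ratio signal rise beyond 5 SD above unstimulated control wells' mean, seen in both duplicate runs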;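 also: plate controls were buffer EC0 wells for no effect and acetylcholine ECmax response for full effect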
# The depositor's hits bear a star; i = inactive; . = no result given. Only some compounds are listed: those with a hit (about 2.3% of all), similar ones and a draw of the others.
SMILES,TRPC6 inh,TRPC4 PAM,TRPC4 act,TRPC4 block,TRPC6 activator,HEK293 MPD ctr-2,HEK293 MPD ctr 2-2,TRPC4/MOR mod,TRPC4/MOR inh 2,TRPC6 inh conf,TRPC6 act confirm,others
Cc1cc(=O)n2c3ccccc3n(CC(O)CN3CCCCC3)c2c1C#N (stereo not drawn),-8.33*,i,i,i,i,.,.,.,.,63.4%*,i,TRPC4 spec 2=50.5%*;TRPC4 spec=-21.3%*;HEK293 MPD ctr 2-1=i;HEK293 MPD ctr-1=-365.0%*
N#CC1=C(N)Oc2cc(N)ccc2C1c1ccc(Cl)cc1 (stereo not drawn),i,i,i,i,11.8*,i,i,i,i,i,i,
CCCCCCCN1CCC(=O)N([C@H](CO)CC(C)C)CC1,i,i,i,i,i,.,.,.,.,.,.,
O=C(CC1C(=O)NCCN1Cc1cccc(Oc2ccccc2)c1)NCCc1cscn1 (stereo not drawn),i,i,i,i,i,.,.,.,.,.,.,
CC1(C)CN=c2s/c(=C\c3ccc(Cl)cc3)c(=O)n2C1,-7.26*,16*,i,i,i,.,.,.,.,i,i,TRPC4 spec 2=54.0%*;TRPC4 spec=-10.3%*;HEK293 MPD ctr 2-1=i;HEK293 MPD ctr-1=i
CCc1nnc(NC(=O)CCC(=O)NC2CC2)s1,i,i,i,i,i,.,.,.,.,.,.,
O=C(Cn1cccc1C(=O)c1ccccc1)NCc1ccccc1Cl,-5.11*,i,i,i,i,i,i,i,i,i,i,
CC(NC(=O)Nc1nnc(C(F)(F)F)s1)(C(F)(F)F)C(F)(F)F,-7.3*,i,i,i,i,.,.,.,.,87.0%*,.,TRPC4 spec 2=57.0%*;TRPC4 spec=50.7%*;HEK293 MPD ctr 2-1=i;HEK293 MPD ctr-1=30.4%*
CCOC(=O)C1CCN(C(=O)C(C)c2ccc([N+](=O)[O-])cc2)CC1 (stereo not drawn),-5.05*,i,i,i,i,i,i,12.0%*,i,i,.,
COc1cc(/C=C2\S/C(=N/S(=O)(=O)c3ccc(C)cc3)NC2=O)c([N+](=O)[O-])cc1OC,i,i,i,i,i,.,.,.,.,.,.,
O=[N+]([O-])c1cc(/C=N/O)ccc1N1CCCC1,i,i,i,i,i,.,.,.,.,.,.,
Cc1cccc2c3c([nH]c12)CCNC3,i,i,i,i,i,.,.,.,.,.,.,
Cc1ccc(OCCn2ccnc2)c([N+](=O)[O-])c1,i,i,i,i,i,.,.,.,.,.,.,
CN(C)CC/C=C1/c2ccccc2Sc2ccc(Cl)cc21,-5.34*,i,i,i,i,i,i,9.0%*,53.5%*,48.0%*,i,
CC1C/C(=N/NC(=O)c2ccc(CSc3nc4ccccc4[nH]3)cc2)CC(C)(C)C1 (stereo not drawn),i,i,i,i,i,.,.,.,.,.,.,
O=C(Nc1ccc(F)cc1F)c1cc(-c2ccco2)on1,i,i,i,i,i,.,.,.,.,.,.,
CN(C)CCCN1c2ccc([N+](=O)[O-])cc2CCc2cc([N+](=O)[O-])ccc21,-11.9*,i,i,i,i,-358.5%*,86.0%*,-60.5%*,84.5%*,83.0%*,i,
CN(CCC(=O)c1ccccc1)CCC(=O)c1ccccc1,-5.34*,i,i,i,i,i,i,10.0%*,i,i,.,
COc1ccc(C(=O)NCc2nnc(SCC(=O)NO)n2Cc2ccccc2)cc1,i,i,i,i,i,.,.,.,.,.,.,
N=C1CCCN1CC(=O)c1ccc(Cl)cc1,-5.13*,i,i,i,i,i,i,i,i,i,i,
CC1=C(C(=O)OC(C)C)C(c2cccc(F)c2)N2C(=O)C(C)SC2=N1 (stereo not drawn),-6*,i,i,i,i,i,i,13.0%*,i,i,i,
Cc1nc(CCNS(=O)(=O)c2cccnc2)cs1,i,i,i,i,i,.,.,.,.,.,.,
Cc1ccc(C)c(OCCCCN2CCNCC2)c1C,-5.62*,15*,i,i,i,i,i,i,49.5%*,53.0%*,.,
